Apaf-1 inh – blocks human Apaf-1 apoptosome activity | inhibition, % at 20 µM | O14727 | reconstituted apoptosome caspase-3 activity, DEVD-Rh110 fluorescence | 330,000 tested, 0.71% active; active means inhibition of at least 40% at 20 µM
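Assay system: Apoptosome proteins | Medium: pH 7.5 Hepes buffer with CHAPS, BSA, DTT | Also added: Cytochrome c and DEVD-Rh110 substrate | Times: 30 min plus 50 min, RT | Detection: Rhodamine 110 fluorescence at Ex 480/Em 540 nm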
ZTA DNA inh – counter-screen for EBNA-1 inhibitors: inhibitors of Epstein-Barr virus ZTA | AID 2234 | 320,000 tested, 0.15% active | ZTA-DNA binding, fluorescence polarization | inhibition, % at 11 µM; in the data active means inhibition above about 33%
Target sequence (P03206 whole entry, looked up): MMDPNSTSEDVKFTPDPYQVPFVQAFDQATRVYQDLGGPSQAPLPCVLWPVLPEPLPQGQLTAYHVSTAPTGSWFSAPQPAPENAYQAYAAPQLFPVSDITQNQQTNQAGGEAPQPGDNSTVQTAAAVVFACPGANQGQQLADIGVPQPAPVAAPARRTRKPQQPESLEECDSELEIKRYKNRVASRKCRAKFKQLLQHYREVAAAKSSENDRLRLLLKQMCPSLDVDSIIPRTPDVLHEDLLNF
EBNA-1 inhibitor – blocks EBNA-1 binding to DNA; EBNA-1 DNA binding, fluorescence polarization; inhibition, % at 14.8 µM; 300,000 tested, 0.34% active; AID 1950; in the data active means inhibition above about 28%
UBC13 polyUb – human UBC13 polyubiquitination inhibition | P61088 | UBC13 polyubiquitin chain formation, TR-FRET | inhibition, % at 20 µM | 330,000 tested, 0.47% active | AID 485273; in the data active means inhibition above about 45%, passing the limit was not always enough
Target sequence (P61088 whole entry, looked up): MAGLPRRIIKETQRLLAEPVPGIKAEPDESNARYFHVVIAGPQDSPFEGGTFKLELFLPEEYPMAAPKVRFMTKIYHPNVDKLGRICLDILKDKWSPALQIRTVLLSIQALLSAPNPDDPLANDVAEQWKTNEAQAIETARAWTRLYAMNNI
PREPL inhibitor – inhibits the human prolyl oligopeptidase-like enzyme; 320,000 tested, 0.68% active; Q4J6C6; inhibition, % at 5.96 µM; recombinant PREPL, fluorescence polarization activity-based probe; in the data active means inhibition above about 43%
A number is an active result; n = inactive; u = inconclusive; x = no result given. Shown are actives, neighbours in structure and some others; about 1.7% of the full set was active somewhere.

SMILES | Apaf-1 inh | ZTA DNA inh | EBNA-1 inhibitor | UBC13 polyUb | PREPL inhibitor
COc1cc(NS(=O)(=O)c2ccc(C)cc2)c2ncccc2c1 | n | n | n | n | n
Cc1ccc(C(=O)NCC(=O)N2CCN(S(=O)(=O)c3cccs3)CC2)s1 | n | n | n | n | n
Cc1ccc(Nc2nc3ccccc3n3nnnc23)cc1 | n | n | 34 | n | n
NC(=O)c1cc(N)ccc1N1CCCC1 | 44 | n | n | n | n
COc1cc(/C=C2\C(=N)N3N=C(S(=O)(=O)CC(C)C)SC3=NC2=O)ccc1OC(=O)c1ccco1 | n | n | n | n | 49
Cc1ccc(CSc2nn3c(=O)c(C)nnc3s2)cc1 | n | n | n | n | n
Cn1c(SCC(=O)NC2CCCCC2)nnc1-c1ccccc1F | n | n | n | n | n
COc1ccc(NC2c3ccccc3C(=O)N2c2cccnc2)cc1 (stereo not given) | n | n | n | n | n
CCN(Cc1ccccc1)S(=O)(=O)c1ccc(C(=O)N(CCCN(C)C)c2nc3ccc(F)cc3s2)cc1 | n | n | n | n | n
O=C(CSc1nnc(COc2ccccc2)n1Cc1ccco1)c1ccc(F)cc1 | n | n | n | n | n
O=C(NCc1nc2ccccc2[nH]1)C1=C[C@@H](c2csc3ccccc23)C[C@@H](OCc2ccc(CO)cc2)O1 | n | n | n | n | n
COc1cccc(-n2nnnc2SCC(=O)Nc2ccc3c(c2)OCCO3)c1 | n | n | n | n | n
Clc1ccccc1C1Nc2cccc3cccc(c23)N1 | n | n | n | n | n
OC(CN1CCNCC1)Cn1ccc2ccccc21 (stereo not given) | n | n | n | n | 60
COc1ccc(C(=O)Oc2cccc(/C=N/NC(N)=S)c2)cc1 | n | n | n | n | 45
Nc1cc2nc3ccccc3oc-2cc1=O | 48 | n | n | n | n
C#CCOCCOCCOCCNc1nc(N2CCOCC2)nc(N2CCN(C(=O)[C@H](Cc3cc4ccccc4[nH]3)n3cc([C@@H](N)Cc4ccc(O)cc4)nn3)CC2)n1 | n | n | n | n | n
Cc1ccc(C2CC(c3cccs3)=NN2C(=O)CSC2=NN3CCCC(=O)N=C3S2)cc1 (stereo not given) | n | n | n | n | n
CCOC(=O)c1c(C)n(CC)c2ccc(OC(=O)c3ccc([N+](=O)[O-])cc3)cc12 | n | n | n | n | 49
C/C(=N\O)C(C)NC(=O)c1ccccc1 (stereo not given) | n | n | n | n | n
CC(NS(=O)(=O)c1cccc(C(=O)O)c1)C12CC3CC(CC(C3)C1)C2 (stereo not given) | n | x | x | n | x
CC1=NN(c2ccc(Cl)cc2)C(=O)C1C(c1cccc(O)c1)c1c(C)[nH]n(-c2ccc(Cl)cc2)c1=O (stereo not given) | 85 | n | n | n | n
COc1ccc(CNn2c(-c3cccc(C)c3)nc3ccccc3c2=O)cc1OC | n | n | n | n | n
CCCCCc1cc(=O)oc2c(C(CCN3CCCC(C)C3)c3ccc4c(c3)OCO4)c(OC)cc(OC)c12 (stereo not given) | 66 | n | n | n | n
C/C(=N\NC(=O)C(N)=O)c1ccc(OC(F)F)cc1 | n | n | n | n | n
SMILES | Apaf-1 inh | ZTA DNA inh | EBNA-1 inhibitor | UBC13 polyUb | PREPL inhibitor
CCOC(=O)Oc1ccc2c(=O)c(Oc3cccc(C)c3)coc2c1 | n | n | n | n | 65
C=CCn1c(NC(=O)c2ccc(Br)o2)c(S(=O)(=O)c2ccccc2)c2nc3ccccc3nc21 | 63 | n | n | n | n
CCN(CC)c1ccc(NC(=O)CSc2n[nH]c(-c3ccco3)n2)cc1 | n | n | n | n | n
CCOc1ccccc1CNC(=O)C1CCN(c2nnc(C)c3c(C)n(-c4ccc(C)cc4)nc23)CC1 | 41 | n | n | n | n
O=C(O)c1cc(O)c2c(c1)[C@@H]([C@H]1c3cc(C(=O)O)cc(O)c3C(=O)c3c(O[C@@H]4O[C@H](CO)[C@@H](O)[C@H](O)[C@H]4O)cccc31)c1cccc(OC3O[C@H](CO)[C@@H](O)[C@H](O)[C@H]3O)c1C2=O (stereo not given in full) | 95 | n | 94 | u | 106
COc1ccc(-c2c[n+]3c4n2CCCCC4=C(c2ccc(Br)cc2)C3)cc1 | x | n | n | x | 49
CCOc1ccc2[nH]c(=O)c(C(c3nnnn3CC3CCCO3)N3CCc4ccccc4C3)cc2c1 (stereo not given) | n | n | n | n | n
O=C(c1ccccc1)c1ccc2nc(-c3ccc(NC(=O)c4ccccc4Br)cc3)[nH]c2c1 | n | n | 45 | n | n
N#Cc1c(/N=C\c2ccc(O)c([N+](=O)[O-])c2)sc2c1CCCC2 | n | n | n | n | n
Cc1ccc(N=Nc2c(N)nn(-c3ccccc3)c2N)cc1 | n | n | n | n | 62
Fc1cccc(Cl)c1CNc1ccc(N2CCCC2)cc1 | 48 | n | n | n | n
COc1cccc(OC)c1-c1nn2c(-c3cc(-c4ccccc4)n[nH]3)nnc2s1 | 53 | 165 | 60 | n | n
COc1ccc(NC(=O)C2CCC(N3C(=O)C4C5C=CC(C5)C4C3=O)CC2)cc1 (stereo not given) | n | n | n | n | n
S=C(c1cn(Cc2ccc(Br)cc2)c2ccccc12)N1CCOCC1 | n | n | n | n | 50
COC(=O)C1=C(C)N(Cc2ccccc2)C(=NCc2cc(OC)c(OC)c(OC)c2)N[C@H]1c1cccc(F)c1 | n | n | n | n | n
CCS(=O)(=O)C1=NN2C(=N)/C(=C\c3ccc(OC(=O)c4ccco4)cc3)C(=O)N=C2S1 | n | n | n | n | n
Cc1cc(C)nc(/N=C(\N)Nc2ccc(S(=O)(=O)O)cc2)n1 | n | x | x | n | x
COc1ccc(NC(=O)c2cc3n(n2)C(C(F)(F)F)CC(c2ccc4c(c2)OCO4)N3)cc1OC (stereo not given) | n | n | n | n | 46
CCCCNCCOCCOc1ccccc1-c1ccccc1 | n | n | 34 | n | n
O=C(/C=C/c1cc[n+](CC(=O)c2ccc3cccc4c3c2CC4)cc1)c1ccc2cccc3c2c1CC3 | 59 | n | n | 51 | n
COc1cc(C(CCN2CCOCC2)c2c(OC)cc(OC)c3c(-c4ccccc4)cc(=O)oc23)cc(OC)c1OC (stereo not given) | n | x | x | x | x
COc1ccc(C2=NN(c3nc(-c4ccccc4)c(CC(=O)O)s3)C(c3ccco3)C2)cc1 (stereo not given) | x | n | 40 | x | n
O=C(NNC(=O)c1ccc(NC(=O)c2ccccc2)cc1)c1ccccc1 | n | n | n | n | n

Screens: PubChem BioAssay, several laboratories
